Assays:
Type in all cases: functional
IGROV-1 = assay: Cytotoxicity against human IGROV1 cells after 48 hrs by SRB assay; settings: IGROV-1, 48 h
In short: (§1)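 NCI 60-cell-line panel of human tumour lines from nine cancer types. Continuous 48 h exposure at five 10-fold dilutions from 10^-4 to 10^-8 M, with 5-FU as positive control. SRB protein stain read spectrophotometrically at time zero, untreated control and each concentration. GI50, TGI and LC50 were derived from the [(Ti−Tz)/(C−Tz)]×100 growth relations, and out-of-range values are given as > or < the tested limits.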

SNB-19 = assay: Growth inhibition of human SNB19 cells assessed as cell growth at 10^-4 M after 48 hrs by SRB assay; settings: SNB-19, 48 h, read-out: Activity
MDA-MB-435 = assay: Growth inhibition of human MDA-MB-435 cells assessed as cell growth at 10^-5 M after 48 hrs by SRB assay; settings: MDA-MB-435, 48 h, read-out: Activity
LOX IMVI = assay: Cytotoxicity against human LOXIMVI cells after 48 hrs by SRB assay; in short: as §1
[1] = Growth inhibition of human HCC2998 cells assessed as cell growth at 10^-7 M after 48 hrs by SRB assay; settings: HCC 2998, 48 h, read-out: Activity
[2] = Growth inhibition of human HOP92 cells assessed as cell growth at 10^-7 M after 48 hrs by SRB assay; settings: HOP-92, 48 h, read-out: Activity
[3] = Cytotoxicity against human EKVX cells after 48 hrs by SRB assay; in short: as §1
K562 [4] = assay: Growth inhibition of human K562 cells assessed as cell growth at 10^-6 M after 48 hrs by SRB assay; settings: K562, 48 h, read-out: Activity
[5] = Growth inhibition of human BT549 cells assessed as cell growth at 10^-6 M after 48 hrs by SRB assay; settings: BT-549, 48 h, read-out: Activity
In short: (§2)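 Five-dose NCI panel protocol. Each dose (10^-4 to 10^-8 M, 10-fold steps) was given as 48 h continuous exposure, and protein was measured by SRB staining. Percentage growth at each level is [(Ti−Tz)/(C−Tz)]×100, where Tz is time-zero absorbance and C is untreated control.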

NCI-H322M = assay: Growth inhibition of human NCI-H322M cells assessed as cell growth at 10^-6 M after 48 hrs by SRB assay; settings: read-out: Activity
K562 [6] = assay: Cytotoxicity against human K562 cells after 48 hrs by SRB assay; settings: K562, 48 h; in short: as §1
DU-145 = assay: Growth inhibition of human DU145 cells assessed as cell growth at 10^-8 M after 48 hrs by SRB assay; settings: DU-145, 48 h, read-out: Activity
K562 [7] = assay: Growth inhibition of human K562 cells assessed as cell growth at 10^-4 M after 48 hrs by SRB assay; settings: K562, 48 h, read-out: Activity
MCF7 = assay: Growth inhibition of human MCF7 cells assessed as cell growth at 10^-6 M after 48 hrs by SRB assay; settings: MCF7, 48 h, read-out: Activity
ACHN = assay: Growth inhibition of human ACHN cells assessed as cell growth at 10^-6 M after 48 hrs by SRB assay; settings: read-out: Activity; in short: as §2
SF-539 = assay: Cytotoxicity against human SF539 cells after 48 hrs by SRB assay; settings: SF-539, 48 h; in short: as §1
[8] = Growth inhibition of human SF295 cells assessed as cell growth at 10^-7 M after 48 hrs by SRB assay; settings: SF-295, 48 h, read-out: Activity
[9] = Growth inhibition of human BT549 cells assessed as cell growth at 10^-8 M after 48 hrs by SRB assay; settings: BT-549, 48 h, read-out: Activity; in short: as §2
[10] = Growth inhibition of human HCC2998 cells assessed as cell growth at 10^-6 M after 48 hrs by SRB assay; settings: HCC 2998, 48 h, read-out: Activity
[11] = Growth inhibition of human BT549 cells assessed as cell growth at 10^-5 M after 48 hrs by SRB assay; settings: BT-549, 48 h, read-out: Activity; in short: as §2
T47D = assay: Growth inhibition of human T47D cells assessed as cell growth at 10^-6 M after 48 hrs by SRB assay; settings: read-out: Activity
SN12C = assay: Growth inhibition of human SN12C cells assessed as cell growth at 10^-5 M after 48 hrs by SRB assay; settings: read-out: Activity
SR = assay: Cytotoxicity against human SR cells after 48 hrs by SRB assay; in short: as §1
[12] = Growth inhibition of human MOLT4 cells assessed as cell growth at 10^-7 M after 48 hrs by SRB assay; settings: MOLT-4, 48 h, read-out: Activity
NCI-H460 = assay: Growth inhibition of human NCI-H460 cells assessed as cell growth at 10^-4 M after 48 hrs by SRB assay; settings: NCI-H460, 48 h, read-out: Activity
[13] = Cytotoxicity against human UO31 cells after 48 hrs by SRB assay; settings: UO-31, 48 h
In short: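 NCI 60-cell-line panel, 48 h continuous exposure to five 10-fold dilutions from 10^-4 to 10^-8 M. SRB protein staining was read spectrophotometrically, with time-zero, untreated-control and treated absorbances. GI50, TGI and LC50 were derived from the percentage-growth formulas. Values outside the tested range are expressed as more or less than the maximum or minimum concentration.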

[14] = Growth inhibition of human MOLT4 cells assessed as cell growth at 10^-6 M after 48 hrs by SRB assay; settings: MOLT-4, 48 h, read-out: Activity
M14 = assay: Growth inhibition of human M14 cells assessed as cell growth at 10^-6 M after 48 hrs by SRB assay; settings: M14, 48 h, read-out: Activity
HCT-116 = assay: Growth inhibition of human HCT116 cells assessed as cell growth at 10^-6 M after 48 hrs by SRB assay; settings: HCT-116, 48 h, read-out: Activity
[15] = read-out: LC50 (the source's name)
[16] = read-out: pLC50 (the source's name) (converted)

`Cc1ccc(-c2nc3ccc(Cl)cc3c(=O)n2/N=C/c2ccccc2)cc1` showed a GI50 (IGROV-1; read-out: GI50) of 3.69 µM, a CC50 (IGROV-1; [15]) of over 100 µM and a TGI (IGROV-1; read-out: TGI) of over 100 µM. The GI50 (IGROV-1; read-out: pGI50 (converted)) was 3.72 µM, the CC50 (IGROV-1; [16]) was over 100 µM and the TGI (IGROV-1; read-out: pTGI) was over 100 µM. The growth at 100 µM (SNB-19) was 10%, the growth at 10 µM (MDA-MB-435) was 59% and the GI50 (LOX IMVI; read-out: GI50) was 70.1 µM. The CC50 (LOX IMVI; [15]) was over 100 µM, the TGI (LOX IMVI; read-out: TGI) was over 100 µM and the GI50 (LOX IMVI; read-out: pGI50 (converted)) was 70.8 µM. It also gave a CC50 (LOX IMVI; [16]) of over 100 µM, a TGI (LOX IMVI; read-out: pTGI) of over 100 µM and a growth at 0.1 µM [1] of 102%. The growth at 0.1 µM [2] was 89%, the GI50 ([3]; read-out: GI50) was 4.15 µM and the CC50 [3, 15] was over 100 µM. The TGI ([3]; read-out: TGI) was over 100 µM, the GI50 ([3]; read-out: pGI50 (converted)) was 4.17 µM and the CC50 [3, 16] was over 100 µM. It also gave a TGI ([3]; read-out: pTGI) of over 100 µM, a growth at 1 µM (K562 [4]) of 92% and a growth at 1 µM [5] of 103%. The growth at 1 µM (NCI-H322M) was 82%, the GI50 (K562 [6]; read-out: GI50) was over 100 µM and the LC50 (K562 [6]; read-out: LC50) was over 100 µM. The TGI (K562 [6]; read-out: TGI) was over 100 µM, the GI50 (K562 [6]; read-out: pGI50 (converted)) was over 100 µM and the LC50 (K562 [6]; read-out: pLC50 (converted)) was over 100 µM. For the same molecule, the TGI (K562 [6]; read-out: pTGI) was over 100 µM, the growth at 0.01 µM (DU-145) was 97% and the growth at 100 µM (K562 [7]) was 59%. It also gave a growth at 1 µM (MCF7) of 86%, a growth at 1 µM (ACHN) of 40% and a GI50 (SF-539; read-out: GI50) of over 100 µM. For the same molecule, the CC50 (SF-539; [15]) was over 100 µM, the TGI (SF-539; read-out: TGI) was over 100 µM and the GI50 (SF-539; read-out: pGI50 (converted)) was over 100 µM. The CC50 (SF-539; [16]) was over 100 µM, the TGI (SF-539; read-out: pTGI) was over 100 µM and the growth at 0.1 µM [8] was 80%. It also gave a growth at 0.01 µM [9] of 100%, a growth at 1 µM [10] of 96% and a growth at 10 µM [11] of 90%. It also gave a growth at 1 µM (T47D) of 100%, a growth at 10 µM (SN12C) of 51% and a GI50 (SR; read-out: GI50) of over 100 µM. It also gave a CC50 (SR; [15]) of over 100 µM, a TGI (SR; read-out: TGI) of over 100 µM and a GI50 (SR; read-out: pGI50 (converted)) of over 100 µM. The CC50 (SR; [16]) was over 100 µM, the TGI (SR; read-out: pTGI) was over 100 µM and the growth at 0.1 µM [12] was 96%. It also gave a growth at 100 µM (NCI-H460) of 24%, a GI50 ([13]; read-out: GI50) of 3.66 µM and a CC50 [13, 15] of over 100 µM. The TGI ([13]; read-out: TGI) was over 100 µM, the GI50 ([13]; read-out: pGI50 (converted)) was 3.63 µM and the CC50 [13, 16] was over 100 µM. For the same molecule, the TGI ([13]; read-out: pTGI) was over 100 µM, the growth at 1 µM [14] was 99% and the growth at 1 µM (M14) was 97%. It also gave a growth at 1 µM (HCT-116) of 87%.

From ChEMBL document CHEMBL3259728, “Design, synthesis and biological evaluation of some novel substituted quinazolines as antitumor agents” (2014)
